Numbering of substitutions follows the chain as printed.
Columns and labels:
[1] = biological target: T1, Nonstructural protein 5A (Hepatitis C virus) (UniProt Q5L478); assay: Inhibition of HCV GT2a NS5A assessed as suppression of replicon RNA level by real-time PCR analysis; settings: Hepatitis C virus subtype 2a
T1 sequence (whole entry): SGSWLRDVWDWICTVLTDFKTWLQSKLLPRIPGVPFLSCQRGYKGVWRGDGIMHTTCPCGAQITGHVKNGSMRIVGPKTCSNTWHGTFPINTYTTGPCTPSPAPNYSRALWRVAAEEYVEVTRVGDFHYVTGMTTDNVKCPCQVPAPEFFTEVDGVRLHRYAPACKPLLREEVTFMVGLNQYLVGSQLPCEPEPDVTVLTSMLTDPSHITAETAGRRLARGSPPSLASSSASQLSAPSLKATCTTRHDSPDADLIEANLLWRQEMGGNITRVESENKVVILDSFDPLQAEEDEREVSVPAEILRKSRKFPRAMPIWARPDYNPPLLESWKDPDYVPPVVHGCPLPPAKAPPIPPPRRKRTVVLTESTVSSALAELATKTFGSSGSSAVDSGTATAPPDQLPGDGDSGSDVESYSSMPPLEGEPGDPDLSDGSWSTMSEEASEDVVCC

[2] = biological target: T1, Nonstructural protein 5A (Hepatitis C virus); assay: Inhibition of HCV GT1a NS5A assessed as suppression of replicon RNA level by real-time PCR analysis; settings: Hepatitis C virus subtype 1a
[3] = biological target: T1, Nonstructural protein 5A (Hepatitis C virus); assay: Inhibition of HCV GT4a NS5A assessed as suppression of replicon RNA level by real-time PCR analysis; settings: Hepatitis C virus subtype 4a
[4] = tested on: Nonstructural protein 5A (Hepatitis C virus), Q5L478 [UNDEFINED MUTATION]; assay: Inhibition of HCV GT1a NS5A L31V mutant assessed as suppression of replicon RNA level by real-time PCR analysis; settings: Hepatitis C virus subtype 1a
[5] = biological target: T1, Nonstructural protein 5A (Hepatitis C virus); assay: Inhibition of HCV GT3a NS5A assessed as suppression of replicon RNA level by real-time PCR analysis; settings: Hepatitis C virus subtype 3a
[6] = tested on: T2, Nonstructural protein 5A (Hepatitis C virus), Q5L478 [Y93H]; assay: Inhibition of HCV GT1a NS5A Y93H mutant assessed as suppression of replicon RNA level by real-time PCR analysis; settings: Hepatitis C virus subtype 1a
T2 sequence (whole entry): T1 sequence (whole entry) with Y93H

[7] = biological target: T1, Nonstructural protein 5A (Hepatitis C virus); assay: Inhibition of HCV GT2b NS5A assessed as suppression of replicon RNA level by real-time PCR analysis; settings: Hepatitis C virus subtype 2b
Procedure, shortened: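 GT2b replicon, which carries the naturally occurring NS5A 31M resistance-associated variant; potency given as EC90 in nM.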

[8] = biological target: T1, Nonstructural protein 5A (Hepatitis C virus); assay: Inhibition of HCV GT1b NS5A assessed as suppression of replicon RNA level by real-time PCR analysis; settings: Hepatitis C virus subtype 1b

Row | Structure (SMILES) | EC90 [1] [nM] | EC90 [2] [nM] | EC90 [3] [nM] | EC90 [4] [nM] | EC90 [5] [nM] | EC90 [6] [nM] | EC90 [7] [nM] | EC90 [8] [nM]
1 | COC(=O)N[C@H](C(=O)N1CCC[C@H]1c1ncc(-c2ccc3c(c2)cc2n3C(c3ccccc3)Oc3cc(-c4cnc([C@@H]5C[C@@H](F)CN5C(=O)[C@@H](NC(=O)OC)C(C)C)[nH]4)cc(F)c3-2)[nH]1)C(C)C (mixture of isomers) | 0.04 | 0.004 | 0.07 | 2 | 0.1 | 1 | 16 | 0.003
2 | COC(=O)N[C@H](C(=O)N1C[C@H](F)C[C@H]1c1ncc(-c2ccc3c(c2)OC(c2ccccc2)n2c-3c(F)c3cc(-c4cnc([C@@H]5C[C@@H](F)CN5C(=O)[C@@H](NC(=O)OC)C(C)C)[nH]4)ccc32)[nH]1)C(C)C (mixture of isomers) | 0.3 | 0.02 | 0.3 | 7 | 8 | 2 | 58 | 0.005
3 | CCCCOc1cccc(C2Oc3cc(-c4cnc([C@@H]5C[C@@H](F)CN5C(=O)[C@@H](NC(=O)OC)C(C)C)[nH]4)cc(F)c3-c3cc4cc(-c5cnc([C@@H]6C[C@@H](F)CN6C(=O)[C@@H](NC(=O)OC)C(C)C)[nH]5)ccc4n32)c1 (stereo partly drawn) |  |  |  | 4 |  | 0.1 | 126 | 0.008
4 | COC(=O)N[C@H](C(=O)N1CCC[C@H]1c1ncc(-c2ccc3c(c2)OCn2c-3c(C3CC3)c3cc(-c4cnc([C@@H]5CCCN5C(=O)[C@@H](NC(=O)OC)C(C)C)[nH]4)ccc32)[nH]1)C(C)C | 0.005 | 0.03 | 0.3 | 8 | 10 | 100 | 122 | 0.004
5 | COC(=O)N[C@H](C(=O)N1C[C@H](F)C[C@H]1c1ncc(-c2cc(F)c3c(c2)OC(c2cccc(OC(F)(F)F)c2)n2c-3cc3cc(-c4cnc([C@@H]5C[C@@H](F)CN5C(=O)[C@@H](NC(=O)OC)C(C)C)[nH]4)ccc32)[nH]1)C(C)C (stereo partly drawn) |  | 0.006 |  | 7 |  | 0.2 | 52 | 0.005
6 | COC(=O)N[C@H](C(=O)N1C[C@H](F)C[C@H]1c1ncc(-c2cc(F)c3c(c2)OC(c2cccc(OC)c2)n2c-3cc3cc(-c4cnc([C@@H]5C[C@@H](F)CN5C(=O)[C@@H](NC(=O)OC)C(C)C)[nH]4)ccc32)[nH]1)C(C)C (stereo partly drawn) |  | 0.006 |  | 2 |  | 0.07 | 39 | 0.007
7 | COC(=O)N[C@H](C(=O)N1CCC[C@H]1c1ncc(-c2ccc3c(c2)OCn2c-3cc3cc(-c4cnc([C@@H]5CCCN5C(=O)[C@@H](NC(=O)OC)C(C)C)[nH]4)cc(F)c32)[nH]1)C(C)C | 0.1 | 0.1 | 0.2 | 3 | > 10 | 139 | > 100 | 0.01
8 | COC(=O)N[C@H](C(=O)N1CCC[C@H]1c1ncc(-c2ccc3c(c2)cc2n3[C@H](c3ccccc3)Oc3cc(-c4cnc([C@@H]5CCCN5C(=O)[C@@H](NC(=O)OC)C(C)C)[nH]4)c(F)cc3-2)[nH]1)C(C)C | 0.003 | 0.003 | 0.02 | 1 | 1 | 62 | > 100 | 0.003
9 | COC(=O)N[C@H](C(=O)N1CCC[C@H]1c1ncc(-c2ccc3c(c2)OC(c2ccccc2)n2c-3c(F)c3cc(-c4cnc([C@@H]5C[C@@H](F)CN5C(=O)[C@@H](NC(=O)OC)C(C)C)[nH]4)ccc32)[nH]1)C(C)C (mixture of isomers) | 0.03 | 0.005 | 0.1 | 2 | 2 | 2 |  | 0.003
10 | COC(=O)N[C@H](C(=O)N1CCC[C@H]1c1nc(-c2ccc3c(c2)O[C@@H](c2ccccc2)n2c-3cc3cc(-c4c[nH]c([C@@H]5CCCN5C(=O)[C@@H](NC(=O)OC)C(C)C)n4)ccc32)c[nH]1)C(C)C | 0.019 |  | 0.016 |  | 0.12 |  |  | 
11 | COC(=O)N[C@H](C(=O)N1CCC[C@H]1c1ncc(-c2ccc3c(c2)OCn2c-3c(Cc3ccccc3)c3cc(-c4cnc([C@@H]5CCCN5C(=O)[C@@H](NC(=O)OC)C(C)C)[nH]4)ccc32)[nH]1)C(C)C |  | 0.1 |  | 9 |  | 187 | 28 | 0.01
12 | COC(=O)N[C@H](C(=O)N1CCC[C@H]1c1ncc(-c2ccc3c(c2)cc2n3C(c3cccc(OC)c3)Oc3cc(-c4cnc([C@@H]5C[C@@H](F)CN5C(=O)[C@@H](NC(=O)OC)C(C)C)[nH]4)cc(F)c3-2)[nH]1)C(C)C (stereo partly drawn) |  | 0.002 |  | 0.3 | 0.1 | 0.6 | 19 | 0.007
13 | COC(=O)N[C@H](C(=O)N1CCC[C@H]1c1ncc(-c2ccc3c(c2)cc2n3[C@H](c3ccccc3)Oc3c-2ccc(-c2cnc([C@@H]4CCCN4C(=O)[C@@H](NC(=O)OC)C(C)C)[nH]2)c3F)[nH]1)C(C)C | 0.4 | 0.04 | 1 | 36 | > 10 | > 100 | > 100 | 0.003
14 | COC(=O)N[C@H](C(=O)N1C[C@H](F)C[C@H]1c1ncc(-c2ccc3c(c2)OC(c2ccccc2)n2c-3cc3cc(-c4cnc([C@@H]5C[C@@H](F)CN5C(=O)[C@@H](NC(=O)OC)C(C)C)[nH]4)ccc32)[nH]1)C(C)C (mixture of isomers) | 0.7 | 0.01 | 0.2 | 10 | 2 | 2 | 63 | 0.004
15 | COC(=O)N[C@H](C(=O)N1CCC[C@H]1c1ncc(-c2ccc3c(c2)OCn2c-3c(-c3ccccc3)c3cc(-c4cnc([C@@H]5CCCN5C(=O)[C@@H](NC(=O)OC)C(C)C)[nH]4)ccc32)[nH]1)C(C)C | 0.01 | 0.09 | 0.09 | 4 | 3 | 5000 | 204 | 0.004
16 | COC(=O)N[C@H](C(=O)N1CCC[C@H]1c1ncc(-c2ccc3c(c2)O[C@@H](c2ccccc2)n2c-3c(F)c3cc(-c4cnc([C@@H]5CCCN5C(=O)[C@@H](NC(=O)OC)C(C)C)[nH]4)ccc32)[nH]1)C(C)C | 0.004 | 0.007 | 0.06 | 0.7 | 0.3 | 25 | 15 | 0.007
17 | COC(=O)N[C@H](C(=O)N1CCC[C@H]1c1ncc(-c2ccc3c(c2)OCn2c-3cc3cc(-c4cnc([C@@H]5CCCN5C(=O)[C@@H](NC(=O)OC)C(C)C)[nH]4)c(F)cc32)[nH]1)C(C)C | 0.02 | 0.007 | 0.2 | 68 | 5 | 77 | 150 | 0.007
18 | COC(=O)N[C@H](C(=O)N1CCC[C@H]1c1ncc(-c2ccc3c(c2)OCn2c-3cc3cc(-c4cnc([C@@H]5CCCN5C(=O)[C@@H](NC(=O)OC)C(C)C)[nH]4)ccc32)[nH]1)C(C)C | 0.02 | 0.02 | 0.2 | 7 | 1 | 100 | 76 | 0.02

Reference: ChEMBL document CHEMBL4431385, “Substituted tetracyclic indole core derivatives of HCV NS5A inhibitor MK-8742” (Bioorg Med Chem Lett, 2016)
